Compound activity as filed in PubChem.
This is a sample that favours compounds with a hit; in the whole collection about 2.2% have one here.
PPC-1+TRAIL kill – compounds killing PPC-1 cancer cells with TRAIL present (potentiator screen, no TRAIL-free arm); actives 0.41% (n = 220,000); AID 1443; cell killing (% activity), % at 4 µM or 5 µM; PPC-1 cells + TRAIL, ATPLite viability luminescence;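 active means cell killing above 50% in the first pass at 4 µM, then a duplicate retest at 5 µM averaging 50% or more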;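 further: plate controls were cells with TRAIL plus DMSO for no effect and medium-only wells lacking cells for full effect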
FLuc inh counter – Photinus pyralis luciferase inhibition counter-screen; P08659; ATPLite firefly luciferase biochemical luminescence, 10 min; inhibition, % at 10 µM; actives 1.5% (n = 200,000); AID 1006;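 active means inhibition above about 50% when tested at 10 µM, limit read from the data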
Target sequence (P08659 whole entry, looked up): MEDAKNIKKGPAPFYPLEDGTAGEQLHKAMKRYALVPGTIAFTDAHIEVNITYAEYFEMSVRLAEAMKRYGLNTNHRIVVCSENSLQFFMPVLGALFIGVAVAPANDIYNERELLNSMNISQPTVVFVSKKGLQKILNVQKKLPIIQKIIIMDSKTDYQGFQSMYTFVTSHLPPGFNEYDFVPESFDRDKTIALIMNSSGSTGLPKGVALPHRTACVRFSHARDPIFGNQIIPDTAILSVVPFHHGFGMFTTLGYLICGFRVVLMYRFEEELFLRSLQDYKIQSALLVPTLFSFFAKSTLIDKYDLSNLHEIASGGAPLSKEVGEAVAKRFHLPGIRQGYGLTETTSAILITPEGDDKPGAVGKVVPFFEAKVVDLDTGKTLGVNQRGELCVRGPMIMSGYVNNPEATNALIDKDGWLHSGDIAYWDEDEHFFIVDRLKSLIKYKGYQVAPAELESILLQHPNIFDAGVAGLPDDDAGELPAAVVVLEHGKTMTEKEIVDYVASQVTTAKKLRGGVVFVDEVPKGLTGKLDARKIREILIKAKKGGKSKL
STAT3 blocker – reduces IL-6 driven STAT3 reporter signal; U3A cells, IL-6 STAT3-luciferase reporter, luminescence; host cell line lacks STAT1; inhibition, % at 5.5 µM; actives 0.89% (n = 190,000);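 active means inhibition above the mean inhibition across all screened compounds plus 3 SD, cut at about 44% in these data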;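 further: 0% = DMSO only wells and 100% = 100 µM nifuroxazide control wells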
HSP90 inh – inhibitors of HSP90 luciferase refolding in rabbit reticulocyte lysate; luciferase refolding luminescence, 3 h; inhibition, % at 5.6 µM; actives 0.91% (n = 290,000);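 active means inhibition above the screen-wide mean plus 3 SD, computed separately per campaign, cut at about 16% in these data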;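 further: 0% = DMSO wells and 100% = 60 µM geldanamycin wells; inhibitors lower the luminescence because luciferase stays unfolded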
FLuc act counter – firefly luciferase counter-screen for stimulation assays; P08659; ATPlite luciferase biochemical, luminescence, 10 min; 0 = ATP-free wells, 1 = DMSO control; activation factor at 10 µM; 200,000 tested, under 10 active; AID 1027;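 active means luciferase activation factor, scaled between plate controls, of at least 2 with compound at 10 µM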
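System: Luciferase/luciferin detection reagent, cell-free biochemical luciferase assay | Medium: PBS buffer for ATP | Dosing: Test compounds dosed from 2 mM stocks in 100% DMSO | Timing: 10 min at ambient temperature | Signal: Luminescence measurement of luciferase light output | Evaluation: Luciferase activation, seen as luminescence increase over controls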
TRAIL sens C8 – caspase-8 TRAIL sensitization. actives 1% (n = 360,000). inhibition (viability loss, TRAIL sensitization), % at 10 µM. NB7+C8 cells + TRAIL, ATPlite viability luminescence. AID 624354;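 active means compounds causing at least 50% loss of cell viability in the single-dose screen, relative to plate controls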
HSP90 confirm – HSP90 inhibition, confirmation assay | shares compounds with HSP90 inh | rabbit reticulocyte lysate, luciferase refolding luminescence, 3 h | inhibition, % at 5.9 µM | actives 64% (n = 2,300); in the data active means inhibition above about 18%;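 further: 0% = vehicle wells and 100% = reference inhibitor wells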
FLuc counter – blocks native firefly luciferase in HSP90 counter-screen. shares compounds with HSP90 inh. purified native firefly luciferase, luminescence. inhibition, % at 5.9 µM. actives 48% (n = 2,300);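 active means inhibition above the mean inhibition of all tested sample wells plus 3 SD, cut at about 10% in these data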;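 further: 0% = DMSO with luciferase and 100% = wells lacking luciferase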
* marks the source's active call; other numbers are inactive results.

O=C(c1cc(-c2ccc(O)cc2)on1)N1CCCCCC1 was read as HSP90 inh 12 and TRAIL sens C8 10.
Screening COc1ccc(COC(=O)CCc2cc(OC)c(OC)c(OC)c2)cc1F returned TRAIL sens C8 1.
Cc1nc2sccn2c(=O)c1S(=O)(=O)NCC(C)c1ccccc1 (stereo unspecified) was read as HSP90 inh 0 and TRAIL sens C8 6.
Screening CN(Cc1ccccc1Br)C(=O)CN1C(=O)NC2(CCCCCC2)C1=O returned TRAIL sens C8 -4.
For CC(C)CCNC(=O)C(=O)NCc1ccccc1 the results were PPC-1+TRAIL kill 20, HSP90 inh -4 and TRAIL sens C8 -12.
`COc1cccc(N=c2oc3ccccc3cc2-c2nc3ccccc3[nH]2)c1` gave PPC-1+TRAIL kill 44, FLuc inh counter 25, STAT3 blocker -47, HSP90 inh 24*, FLuc act counter 0.7, TRAIL sens C8 38, HSP90 confirm -2 and FLuc counter -13.
For Cc1ccccc1OCC(=O)Nc1ccccc1N1CCC(C)CC1 the results were PPC-1+TRAIL kill -7, FLuc inh counter -8, STAT3 blocker 9, HSP90 inh -3, FLuc act counter 1.1 and TRAIL sens C8 3.
Screening Cc1ccc(C(=O)NC2CCCCCCC2)c(Cl)c1 returned HSP90 inh 42*, TRAIL sens C8 61*, HSP90 confirm 63* and FLuc counter 53*.
Cc1ccc(CNC(=O)CS(=O)Cc2nc(-c3ccccc3F)oc2C)cc1 (stereo unspecified) was read as HSP90 inh 1 and TRAIL sens C8 8.
COc1cc(NC(=O)c2ccc(Cl)cc2)c(Cl)cc1NC(=O)c1cccnc1 was read as HSP90 inh 45*, TRAIL sens C8 -1, HSP90 confirm 0 and FLuc counter -9.
For CCOc1ccc(NC(=O)Nc2ccccc2C(N)=O)cc1 the results were PPC-1+TRAIL kill -11, FLuc inh counter 93*, STAT3 blocker 15, HSP90 inh 32*, FLuc act counter 0.1, TRAIL sens C8 1, HSP90 confirm 42* and FLuc counter 38*.
For CCOc1ccc2nc(NC(=O)CSc3cn[nH]n3)sc2c1 the results were HSP90 inh 19*, TRAIL sens C8 31, HSP90 confirm 25* and FLuc counter 14*.
CCN(CC)C(=O)[C@H]1C[C@H](CC(=O)NC/C=C(\C)CCC=C(C)C)C(=O)N2CCc3c([nH]c4cc(CCC(=O)N(C)C)ccc34)[C@]12C was read as TRAIL sens C8 -8.
For Cc1ccc(C(=O)OCC(=O)c2cc(C)n(CC3CCCO3)c2C)cc1 (stereo unspecified) the results were PPC-1+TRAIL kill 17, FLuc inh counter 34, STAT3 blocker -1, HSP90 inh 32*, FLuc act counter 0.7, TRAIL sens C8 32, HSP90 confirm 35* and FLuc counter 32*.
Screening CCOc1ccc(OCc2ccc(C(=O)NCc3ccncc3)o2)cc1 returned PPC-1+TRAIL kill 3, FLuc inh counter -4, STAT3 blocker 6, HSP90 inh 18*, FLuc act counter 1, TRAIL sens C8 -9, HSP90 confirm 19* and FLuc counter -4.
`COc1cccc(Nc2nc(-c3sc(N)nc3C)cs2)c1` gave PPC-1+TRAIL kill -7, FLuc inh counter 4, STAT3 blocker -7, HSP90 inh 17*, FLuc act counter 1, TRAIL sens C8 -1, HSP90 confirm -5 and FLuc counter -29.
Screening CCOc1ccc(-c2ccc(SCc3ccccn3)nn2)cc1 returned PPC-1+TRAIL kill -7, FLuc inh counter 23, STAT3 blocker 26, HSP90 inh -3, FLuc act counter 0.8 and TRAIL sens C8 5.
Cc1ccc(C(=O)NCC(=O)OCC(=O)c2cc(C)n(Cc3ccco3)c2C)cc1 was read as PPC-1+TRAIL kill 3, FLuc inh counter 9, STAT3 blocker 5, HSP90 inh 5, FLuc act counter 0.9 and TRAIL sens C8 1.
CCc1ccc(S(=O)(=O)/N=C2\C=C(Nc3ccc(C(=O)O)cc3)C(=O)c3ccccc32)cc1 was read as HSP90 inh 93*, TRAIL sens C8 29, HSP90 confirm 96* and FLuc counter -3.
Cc1ccc(C(=O)Nc2ccc(-c3csc(C)n3)cc2)cc1 was read as PPC-1+TRAIL kill 11, FLuc inh counter 24, STAT3 blocker 12, HSP90 inh 1, FLuc act counter 0.8 and TRAIL sens C8 11.
CN(C)c1ccc(Nc2nc(N)c3ccccc3n2)cc1 was read as HSP90 inh 71*, TRAIL sens C8 84*, HSP90 confirm 92* and FLuc counter 78*.
Screening C=CC[C@H](CC(=O)NCCO)C(=O)N[C@H](COC(=O)[C@H](CC=C)CC(=O)OC(C)(C)C)c1ccccc1 returned TRAIL sens C8 2.
`COc1ccc(N(C(=O)c2ccco2)S(=O)(=O)c2ccc(F)cc2)cc1` gave PPC-1+TRAIL kill 25, FLuc inh counter -7, STAT3 blocker 12, HSP90 inh 17*, FLuc act counter 1.1, TRAIL sens C8 2, HSP90 confirm 0 and FLuc counter -4.
For CCCc1ccc(OCc2ccc(C(=O)OC)o2)c(OC)c1 the results were PPC-1+TRAIL kill 21, FLuc inh counter 5, STAT3 blocker -12, HSP90 inh 24*, FLuc act counter 0.9, TRAIL sens C8 -1, HSP90 confirm 30* and FLuc counter -21.
`CC(=O)c1ccc(N(CC(=O)NC2CCS(=O)(=O)C2)S(=O)(=O)c2ccc(Cl)cc2)cc1` (stereo unspecified) gave TRAIL sens C8 -14.
